HTRA1 inhibitor: blocks human HTRA1 serine peptidase; Q92743; recombinant HTRA1, FP-rhodamine activity-based probe, fluorescence polarization; inhibition, % at 5.96 µM; actives 0.5% (n = 340,000); in the data active means inhibition above about 36%;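 further: 0% = enzyme with DMSO and 100% = wells lacking enzyme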
ABHD4 inh: ABHD4 (mouse) inhibition, primary FP screen. Q8VD66. purified mABHD4, FP-Rh probe fluorescence polarization. inhibition, % at 8.92 µM. actives 0.54% (n = 370,000);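 active means inhibition exceeding the mean over every tested compound plus 3 SD, cut at about 30% in these data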;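 further: 0% = plate median of compound wells and 100% = S159A mutant with DMSO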
Target sequence (Q8VD66 whole entry, looked up): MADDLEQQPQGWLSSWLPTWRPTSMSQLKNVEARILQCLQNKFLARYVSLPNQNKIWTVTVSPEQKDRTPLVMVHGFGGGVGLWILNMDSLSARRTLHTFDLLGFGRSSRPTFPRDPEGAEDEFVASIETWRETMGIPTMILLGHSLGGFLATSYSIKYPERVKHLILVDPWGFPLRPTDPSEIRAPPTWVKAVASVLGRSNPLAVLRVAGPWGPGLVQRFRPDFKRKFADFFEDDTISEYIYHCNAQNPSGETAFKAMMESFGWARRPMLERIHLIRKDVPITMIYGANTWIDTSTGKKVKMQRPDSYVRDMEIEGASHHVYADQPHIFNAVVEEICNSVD
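Assay system: Wild-type mouse ABHD4 protein | Medium: HEPES pH 7.0 buffer, 150 mM NaCl, 0.01% Pluronic F-127 | Incubation: Enzyme–compound pre-incubation 45 min, then probe 60 min, both 25 °C | Technique: Fluorescence polarization with parallel and perpendicular emission, 525/598 nm | Evaluation: % inhibition of FP-Rh probe binding versus controls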
PRMT1 inh: inhibitors of human PRMT1; Q99873; recombinant PRMT1, activity-based probe fluorescence polarization; inhibition, % at 2.79 µM; actives 1.3% (n = 370,000); AID 652257;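 active means inhibition above about 21% made by adding two undisclosed values, limit read from the data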
Target sequence (Q99873 whole entry, looked up): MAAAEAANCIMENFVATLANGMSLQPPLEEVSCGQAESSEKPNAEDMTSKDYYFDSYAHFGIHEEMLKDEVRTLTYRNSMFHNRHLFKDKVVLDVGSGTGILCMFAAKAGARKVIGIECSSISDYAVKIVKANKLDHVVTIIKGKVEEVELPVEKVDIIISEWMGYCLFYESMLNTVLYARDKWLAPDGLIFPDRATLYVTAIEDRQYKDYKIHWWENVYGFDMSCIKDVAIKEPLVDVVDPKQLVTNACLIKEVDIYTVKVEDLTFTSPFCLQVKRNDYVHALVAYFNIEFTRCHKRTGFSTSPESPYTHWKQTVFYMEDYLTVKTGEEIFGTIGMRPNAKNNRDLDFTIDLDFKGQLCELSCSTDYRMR
rCAG binder: molecules binding r(CAG) RNA repeats; r(CAG) RNA repeat, TO-PRO-1 dye displacement fluorescence; inhibition, % at 3 µM; actives 1.3% (n = 370,000); AID 651821;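 active means inhibition above the plate cutoff, the mean of all test compounds on that plate plus 3 SD, cut at about 35% in these data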;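 further: 0% = DMSO alone and 100% = 100 µM mitoxantrone as full dye displacement; higher means more dye released from RNA so lower well fluorescence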
SIAE inh: inhibitors of human sialic acid acetylesterase SIAE; AID 1053197; actives 0.69% (n = 370,000); inhibition, % at 9.66 µM; SIAE FP-Rh probe binding, fluorescence polarization;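 active means inhibition above a cutoff: mean of compounds within the control limits plus 3 SD of those, cut at about 17% in these data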;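 further: 0% = plate median of compound wells and 100% = probe without SIAE protein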
rCAG bind conf: r(CAG) RNA repeat binding, confirmation | shares compounds with rCAG binder | inhibition, % at 3 µM | actives 70% (n = 4,300) | TO-PRO-1 dye displacement fluorescence;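 active means inhibition above a per-plate cutoff, the mean inhibition of sample wells plus 3 SD, cut at about 35% in these data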;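 further: loss of TO-PRO-1 fluorescence as compound displaces dye from 1x1 AA loop RNA; 0% = DMSO only wells and 100% = 100 µM mitoxantrone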
dCAG dye counter: disrupts DNA CAG TO-PRO-1 complex, flagging rCAG hits. shares compounds with rCAG binder. d(CAG) DNA oligo TO-PRO-1 dye displacement, fluorescence. inhibition, % at 3 µM. actives 94% (n = 4,300). AID 652068;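 active means inhibition above its plate's cutoff, the mean test-well inhibition plus 3 SD, cut at about 4.8% in these data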;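 further: 0% = DNA dye mix with DMSO and 100% = 100 µM mitoxantrone; hits displace the dye from DNA and so lower well fluorescence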
The depositor's hits bear a star; / = no result shown. A selection: hits, their analogues and other compounds. The true share with any hit is near 3.3%.

SMILES | HTRA1 inhibitor | ABHD4 inh | PRMT1 inh | rCAG binder | SIAE inh | rCAG bind conf | dCAG dye counter
CC(C)(C#CC(=O)O)OOC(c1ccccc1)(c1ccccc1)c1ccccc1 | -26 | -7 | -10 | 53* | -2 | 57* | 20*
Cc1ccc(S(=O)(=O)NP(=O)(Oc2ccccc2)Oc2ccccc2)cc1 | -3 | -1 | -1 | 40* | 1 | 36* | 9.7*
CCC1(CCO)C(=O)NC(=S)NC1=O | -2 | -1 | -5 | 0 | 7 | / | /
CCCC/C(=N/O)c1c(C)[nH]c2ccccc12 | 2 | 6 | 1 | -2 | 3 | / | /
O=C1NC(=O)N(Cc2ccccc2)C(=O)/C1=C/C=C/c1ccco1 | 8 | -4 | 23* | 45* | -9 | 17 | 8.5*
O=C(N/N=C/c1c(O)n(CCc2ccccc2)c(=O)[nH]c1=O)c1ccccc1O | 35 | 39* | 4 | 87* | 7 | 65* | 25*
Cc1cc(OCC(=O)N[C@@H](Cc2ccccc2)C(=O)O)c2c3c(c(=O)oc2c1)CCCC3 | -12 | 4 | -2 | 46* | -5 | 37* | 7.9*
Cc1cccc(OCC(=O)N2CCN(Cc3ccc([N+](=O)[O-])cc3)CC2)c1 | -2 | 5 | 6 | -8 | 0 | / | /
CC(C)c1ccc(N2C(=O)NC(=O)/C(=C\C=C\c3ccco3)C2=O)cc1 | / | -3 | 18 | 44* | -29 | 31 | 13*
COc1ccc(N2C(=O)/C(=C/C=C/c3ccccc3[N+](=O)[O-])C(=O)NC2=S)cc1 | / | 0 | 10 | 84* | -13 | 78* | 44*
O=P(NS(=O)(=O)c1ccc(Cl)cc1)(Oc1ccccc1)Oc1ccccc1 | -9 | 2 | 0 | 62* | -4 | 59* | 19*
CCOC(=O)c1[nH]c2ccc(OC)cc2c1C(SCC(=O)O)c1ccc(C(F)(F)F)cc1 (configuration not stated) | -18 | -9 | 1 | 56* | 1 | 51* | 14*
COc1cccc(N2C(=O)/C(=C/c3ccc(C)o3)C(=O)NC2=S)c1 | -1 | 9 | 18 | 32 | -1 | / | /
CCOc1cccc(N2C(=O)/C(=C/c3ccco3)C(=O)NC2=S)c1 | 14 | -7 | 20 | 69* | -6 | 68* | 35*
O=S(=O)(c1cc(Cl)cc(Cl)c1)N1Cc2cc(N3CCOCC3)ccc2-n2nncc2C1 | / | -1 | 6 | 0 | -4 | / | /
O=c1[nH]c(=S)[nH]c(O)c1N=Nc1ccc(S(=O)(=O)N2CCc3ccccc32)cc1 | -2 | -4 | 15 | 64* | -9 | 49* | 19*
CN(C)P1(N(C)C)=Nc2c(c(N)nn2C)C(c2ccccc2)=N1 | 4 | 0 | 3 | 3 | 4 | / | /
CCCCn1c(NS(=O)(=O)c2ccc(C)cc2)c(C(=O)OCC)c2nc3ccccc3nc21 | -49 | 15 | 2 | 36* | 3 | 18 | 5.8*
COc1ccccc1N1C(=O)NC(=O)/C(=C/c2ccc([N+](=O)[O-])s2)C1=O | / | -13 | 27* | 84* | 0 | 60* | 28*
COc1ccc(N2C(=O)NC(=O)/C(=C/c3ccc([N+](=O)[O-])s3)C2=O)cc1 | / | -64 | 19 | 69* | -40 | 50* | 21*
O=[As](O)(O)c1ccc(N=Nc2ccc(O)cc2)cc1 | -2 | 6 | 3 | -1 | -1 | / | /
O=P(NS(=O)(=O)c1ccc(Br)cc1)(Oc1ccccc1)Oc1ccccc1 | -11 | -2 | 3 | 73* | 8 | 63* | 25*
Cc1ncc(CN2CCCC(C(=O)c3ccc(C(C)(C)C)cc3)C2)s1 (configuration not stated) | -5 | 1 | 1 | -9 | 0 | / | /
COC(=O)C1C(O)C(C)C(O)C(C)/C=C\C=C(/C)C(=O)Nc2c(C)c(OC(C)=O)c3c(c2O)C(=O)C(C)=C2OCOC(=C23)/C(C)=C/C(C)(O)C(O)C(C)C1O (configuration not stated) | 0 | 9 | 5 | 47* | 3 | 24 | 6.5*
CNP(=S)(NC)OCCOc1ccc(OC)cc1 | 7 | 6 | 0 | -4 | -2 | / | /
SMILES | HTRA1 inhibitor | ABHD4 inh | PRMT1 inh | rCAG binder | SIAE inh | rCAG bind conf | dCAG dye counter
COc1cc(O)cc2c1cc([N+](=O)[O-])c1c(C(=O)O)cc3c(c12)OCO3 | 6 | 15 | -3 | 8 | 8 | / | /
COc1ccc(/C=C2/C(=O)N(Cc3ccco3)C(=O)N(C(C)C)C2=O)cc1 | -8 | -48 | 5 | 60* | -22 | 77* | 41*
O=c1nc(/C=C/c2ccc(Cl)cc2Cl)cc(C(F)(F)F)[nH]1 | -19 | -30 | 2 | 49* | -9 | 38* | 10*
Cc1ccc(/C=C2\C(=O)NC(=S)N(c3ccc(F)cc3)C2=O)s1 | -20 | -8 | 11 | 28 | -33 | / | /
COc1cccc(N2C(=O)NC(=O)/C(=C/c3ccc([N+](=O)[O-])s3)C2=O)c1 | 21 | -54 | 19 | 59* | -32 | 43* | 20*
O=c1[nH]c(=S)[nH]c(O)c1N=Nc1ccc(SC(F)F)cc1 | 9 | 16 | 12 | 9 | 7 | / | /
Cc1cc(NC(=O)CCl)nn1C | 6 | -2 | -4 | 0 | 2 | / | /
COC(=O)C1=C(c2ccc(Cl)c(C(F)(F)F)c2)C[C@@H]2CC[C@H]1N2C(=O)NCc1ccc2c(c1)OCO2 | -7 | 2 | -1 | 0 | 1 | / | /
Cc1cc(Br)ccc1N1C(=O)CC(=O)NC1=O | -10 | -5 | 6 | 40* | -9 | 4 | 3
Cc1ccc(/C=C2\C(=O)NC(=S)N(c3ccccc3F)C2=O)s1 | -24 | -212 | 3 | 35* | -97 | 16 | 8.2*
Cn1cccc1/C=C1\C(=O)NC(=O)N(Cc2ccccc2Cl)C1=O | 21 | 5 | 8 | 46* | 3 | 10 | 4
O=c1cccc2n1CC1CC2CN(S(=O)(=O)c2ccc(F)cc2)C1 (configuration not stated) | -4 | 2 | -4 | -3 | 5 | / | /
Cc1cc(/C=C2/C(=O)NC(=O)N(Cc3ccco3)C2=O)c(C)n1-c1ccccc1 | -5 | -3 | 18 | 26 | -13 | / | /
O=C(NCP(=O)(Oc1ccccc1)Oc1ccccc1)OCc1ccccc1 | / | -7 | -1 | 69* | 2 | 2 | -1
O=C(C[N+]12CCC(CC1)C(C(O)(c1ccccc1)c1ccccc1)C2)c1ccc(Br)cc1 (configuration not stated) | -46 | 6 | 0 | 5 | 5 | / | /
c1ccc(P(c2ccccn2)c2ccccn2)cc1 | 7 | 6 | 1 | -3 | 5 | / | /
Cn1cccc1/C=C1\C(=O)NC(=O)N(CCC2=CCCCC2)C1=O | -3 | 5 | 0 | 10 | 0 | / | /
COc1ccc(CN2C(=O)CC(=O)NC2=S)cc1 | -33 | -23 | 18 | 38* | -55 | 11 | 4
